# Tests used:
# [1] = Inhibition of Saccharomyces cerevisiae fatty acid synthase
# Procedure, shortened: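 Yeast FAS semipurified by 50% ammonium sulfate precipitation of lysate (pH 6.6 phosphate, EDTA, DTT, protease inhibitors), dialyzed, and diluted to 250 mOD/min/mL. Samples preincubated with enzyme 30 min at room temperature, then mixed 1:1 with mix of 1 mM malonyl CoA and NADPH, 40 µM acetyl CoA, and 2 mM DTT. A340 read kinetically; rate over initial 2 min. IC50 from dose-response curves.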
# [2] = system: Cryptococcus neoformans; test: Antifungal activity against Cryptococcus neoformans ATCC 90113; format: functional, organism-based
# [3] = system: Candida albicans; test: Antifungal activity against Candida albicans ATCC 90028; format: functional, organism-based
SMILES,IC50 [1],IC50 [2],IC50 [3]
Cc1c(-c2ccccc2)oc2c(C(=O)O)cccc2c1=O,> 50 µg/mL,> 50 µg/mL,> 50 µg/mL
COc1ccc(-c2cc(=O)c3c(O)cc(O)cc3o2)cc1-c1c(OC)cc(O)c2c(=O)cc(-c3ccc(O)cc3)oc12,49 µg/mL,> 50 µg/mL,> 50 µg/mL
O=c1c(-c2ccc(O)cc2)coc2cc(O)c(O)cc12,50 µg/mL,> 50 µg/mL,> 50 µg/mL
O=c1cc(-c2ccc(Cl)cc2)oc2ccc(Br)cc12,> 50 µg/mL,> 50 µg/mL,> 50 µg/mL
C=C(C)C(O)Cc1c(O)ccc(C(=O)/C=C/c2ccc(O)cc2)c1O (centres undefined),46 µg/mL,50 µg/mL,20 µg/mL
CC1(C)CC[C@]2(C(=O)O)CC[C@]3(C)C(=CC[C@@H]4[C@@]5(C)C[C@@H](O)[C@H](O)[C@@](C)(COC(=O)c6cc(O)c(O)c(O)c6)[C@@H]5[C@H](O)C[C@]43C)[C@@H]2C1,> 50 µg/mL,> 50 µg/mL,> 50 µg/mL
O=Cc1cc(-c2coc3cc(O)cc(O)c3c2=O)ccc1O,2.3 µg/mL,> 50 µg/mL,> 50 µg/mL
Cc1ccc2oc(-c3ccc(Cl)cc3)cc(=O)c2c1,> 50 µg/mL,> 50 µg/mL,> 50 µg/mL
O=c1cc(-c2ccc(Cl)cc2)oc2c(Br)cc(Br)cc12,> 50 µg/mL,> 50 µg/mL,> 50 µg/mL
O=c1cc(-c2ccccc2)oc2c(Br)cc(Br)cc12,> 50 µg/mL,> 50 µg/mL,> 50 µg/mL
COc1cc2c(=O)oc3c(OC)c(O[C@@H]4O[C@H](CO)[C@@H](O)[C@H](O)[C@H]4O)cc4c(=O)oc(c1OC)c2c34,> 50 µg/mL,> 50 µg/mL,> 50 µg/mL
O=C1c2c(O)cc(O)cc2OC(c2ccc(O)cc2O)C1O (centres undefined),> 50 µg/mL,> 50 µg/mL,> 50 µg/mL
Cc1cc2oc(-c3ccccc3)cc(=O)c2cc1Cl,> 50 µg/mL,> 50 µg/mL,> 50 µg/mL
COc1cc(O)c(C(=O)CCc2ccccc2)c(O)c1,> 50 µg/mL,> 50 µg/mL,> 50 µg/mL
O=C1c2c(O)cc(O)c(C3C(=O)c4c(O)cc(O)cc4OC3c3ccc(O)cc3)c2OC(c2ccc(O)c(O)c2)C1O (centres undefined),23 µg/mL,> 50 µg/mL,> 50 µg/mL
C=C(C)C(O)Cc1cc(-c2coc3cc(O)cc(O)c3c2=O)ccc1O (centres undefined),> 50 µg/mL,> 50 µg/mL,> 50 µg/mL
O=C1c2c(O)cc(O)cc2OC(c2ccc(O)cc2)C1c1c(O)cc(O)c2c(=O)cc(-c3ccc(O)c(O)c3)oc12 (centres undefined),30 µg/mL,> 50 µg/mL,> 50 µg/mL
Oc1cc(O)c2c(c1)O[C@H](c1ccc(O)c(O)c1)[C@H](O)C2 [(-)-EPICATECHIN],> 50 µg/mL,> 50 µg/mL,> 50 µg/mL
CC1(C)C=Cc2c(cc3occ(-c4ccc(O)cc4)c(=O)c3c2O)O1 [ALPINUMISOFLAVONE],> 50 µg/mL,> 50 µg/mL,> 50 µg/mL
O=C1c2c(O)cc(O)cc2OC1(O)Cc1cc(O)c(O)c(O)c1 (centres undefined) [AMARANOL A],> 50 µg/mL,> 50 µg/mL,> 50 µg/mL
COc1c(O)cc(CC2(O)Oc3cc(O)cc(O)c3C2=O)cc1O (centres undefined) [AMARONOL B],> 50 µg/mL,> 50 µg/mL,> 50 µg/mL
O=c1cc(-c2ccc(O)c(-c3c(O)cc(O)c4c(=O)cc(-c5ccc(O)cc5)oc34)c2)oc2cc(O)cc(O)c12 [AMENTOFLAVONE],7 µg/mL,> 50 µg/mL,> 50 µg/mL
O=c1cc(-c2ccc(O)cc2)oc2cc(O)cc(O)c12 [APIGENIN],37.5 µg/mL,20 µg/mL,> 50 µg/mL

# Source: ChEMBL document CHEMBL1150169, “Fatty acid synthase inhibitors from plants: isolation, structure elucidation, and SAR studies” (J Nat Prod, 2002)
